Only some compounds are listed: those with a hit (about 3.6% of all), similar ones and a draw of the others.
PAFAH1B3 inh – PAFAH1B3 (human) inhibition; Q15102; recombinant PAFAH1B3, FP-rhodamine probe, fluorescence polarization; inhibition, % at 3.39 µM; 0.28% of 340,000 active; AID 492972;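 active means inhibition above the screen-wide average of all tested compounds plus 3 SD, cut at about 25% in these data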
Target sequence (Q15102 whole entry, looked up): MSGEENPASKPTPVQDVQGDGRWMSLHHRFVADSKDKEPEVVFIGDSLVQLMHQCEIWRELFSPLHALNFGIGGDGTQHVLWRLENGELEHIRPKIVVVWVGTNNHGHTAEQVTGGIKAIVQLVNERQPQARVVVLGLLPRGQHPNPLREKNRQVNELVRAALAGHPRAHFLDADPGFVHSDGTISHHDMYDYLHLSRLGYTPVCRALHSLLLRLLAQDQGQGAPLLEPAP
pPAFAH FP inh – pPAFAH (human) enzyme inhibition; Q13093; inhibition, % at 3.39 µM; recombinant pPAFAH, FP-rhodamine probe fluorescence polarization; 1.5% of 330,000 active;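 active means inhibition above the mean inhibition across the screen plus 3 SD, cut at about 25% in these data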;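 further: inhibitors block binding of the rhodamine activity-based probe so polarization drops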
PAFAH2 FP inh – inhibitors of human PAFAH2 | 0.99% of 340,000 active | AID 492956 | recombinant PAFAH2, FP-rhodamine activity probe, fluorescence polarization | inhibition, % at 3.39 µM | Q99487;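 active means inhibition above the mean over all tested compounds plus 3 SD, cut at about 30% in these data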;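 further: inhibitors block probe labeling of enzyme so polarization drops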
PAFAH1B2 FP inh – PAFAH1B2 (human) inhibition. 1.2% of 340,000 active. recombinant PAFAH1B2, FP-rhodamine activity probe, fluorescence polarization. inhibition, % at 3.39 µM. P68402;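 active means inhibition above the mean of all tested compounds plus 3 SD, cut at about 24% in these data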
Target sequence (P68402 whole entry, looked up): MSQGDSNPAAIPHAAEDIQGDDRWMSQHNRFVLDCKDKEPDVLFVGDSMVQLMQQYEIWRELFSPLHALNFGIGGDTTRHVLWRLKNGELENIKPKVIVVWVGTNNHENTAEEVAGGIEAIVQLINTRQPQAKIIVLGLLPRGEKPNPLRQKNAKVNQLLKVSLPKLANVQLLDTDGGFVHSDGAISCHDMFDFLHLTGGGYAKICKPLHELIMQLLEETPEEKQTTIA
IMP-1 inh – inhibitors of Pseudomonas aeruginosa IMP-1 metallo-beta-lactamase; inhibition, % at 5.6 µM; 0.45% of 290,000 active; purified IMP-1, nitrocefin hydrolysis, epi-absorbance fluorescence;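 active means inhibition above the mean plus 3 SD of all compounds in the same screening run, cut at about 4.5% in these data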
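Assay system: purified recombinant IMP-1 beta-lactamase. Input: IMP-1 0.2 nM before substrate addition. Buffer or medium: Zinc- and detergent-supplemented HEPES buffer, pH 7.1. Schedule: 25 °C, 15 min preincubation, 25 min reaction. Signal: Epi-absorbance fluorescence, 480 nm excitation, 530 nm emission. Evaluation: percent inhibition from optical density relative to buffer-blank wells.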
VIM-2 inhibitor – blocks Pseudomonas aeruginosa VIM-2 metallo-beta-lactamase | inhibition, % at 5.6 µM | 0.89% of 290,000 active | purified VIM-2, nitrocefin hydrolysis, epi-absorbance fluorescence | AID 1527;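 active means inhibition above the mean of all tested compounds plus 3 SD, cutoff set per screening run, cut at about 7.5% in these data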;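 further: red hydrolysis product quenches plate fluorescence so inhibitors raise well fluorescence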
PAFAH2 confirm – confirmation of human PAFAH2 inhibitors; shares compounds with PAFAH2 FP inh; recombinant PAFAH2, FP-rhodamine activity probe, fluorescence polarization; inhibition, % at 3.39 µM; 65% of 2,300 active; AID 493030;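 active means mean inhibition over three repeats above a set limit taken from the earlier primary screen, cut at about 30% in these data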;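 further: inhibitor blocks binding of rhodamine activity probe so polarization falls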
Hits are given with their value; i = inactive; nt = no result shown.

SMILES	PAFAH1B3 inh	pPAFAH FP inh	PAFAH2 FP inh	PAFAH1B2 FP inh	IMP-1 inh	VIM-2 inhibitor	PAFAH2 confirm
CC(=O)c1ccc(NC(=O)COC(=O)c2c[nH]c3ccccc23)cc1	i	i	45	i	nt	nt	i
Cc1ccc(C(=O)OCC(=O)NC2CCCCC2)o1	i	i	68	i	i	i	46
CCN(CC)c1ccc(S(=O)(=O)N2CCOCC2)cc1NC(=O)COC(=O)/C=C/c1ccc(O)c(OC)c1	i	nt	65	i	nt	nt	66
N#CC1(NC(=O)COC(=O)c2ccc(-c3ccc(O)cc3)cc2)CCCCC1	i	i	76	i	nt	nt	72
O=C(CSCc1ccccc1)NNc1c(F)c(F)cc(F)c1F	i	i	i	i	i	i	nt
CCOc1ncccc1C(=O)OCC(=O)Nc1ccc(C)c(S(=O)(=O)N(C)C)c1	i	i	80	i	i	i	86
CCN1CCc2c(sc(NC(=O)c3ccc(S(=O)(=O)N(CC)c4ccccc4)cc3)c2C(N)=O)C1	i	i	i	i	i	i	nt
CN(C)S(=O)(=O)c1cccc(NC(=O)COc2cccc3ccccc23)c1	i	nt	i	i	nt	nt	nt
O=C(COC(=O)/C=C/c1ccco1)NC1CCCCC1	i	i	77	i	nt	nt	82
Cc1ccc(Cl)cc1N1CCN(C(=O)Cc2c(C(=O)O)[nH]c3ccc(Cl)cc23)CC1	i	i	i	i	i	i	nt
COc1ccc(COC[C@H](C)[C@H](O)[C@@H](C)[C@H]2OC(=O)[C@@H]2C)cc1	i	i	69	i	nt	nt	78
CCCSC1=N/C(=C\c2ccc([N+](=O)[O-])o2)C(=O)S1	i	nt	40	i	i	i	i
COc1ccc(/C=C2\N=C(c3c(-c4ccccc4)noc3C)OC2=O)cc1OC	i	i	33.5	i	i	i	i
Cc1oc(=O)cc(OCc2ccccc2)c1C	i	i	i	i	nt	nt	nt
CC(=O)Nc1ccc(NC(=O)C(C)Sc2nnc(C3CC3)n2-c2ccccc2)cc1 (configuration not stated)	i	i	i	i	nt	nt	nt
CNC(=O)c1ccc(-c2sc3nc(N4CCOCC4)c4c(c3c2N)CC(C)(C)OC4)o1	i	i	i	i	i	i	nt
COC(=O)CCC(=O)c1ccc(OC)c(Cl)c1	nt	i	nt	nt	nt	nt	nt
Cc1cc(C)n2nc(SC(C)C(=O)N(C)c3ccccc3)nc2n1 (configuration not stated)	i	i	i	i	nt	nt	nt
COc1ccc(/C=C/C(=O)OCC(=O)NC2CCCC2)cc1OC	i	i	83	i	nt	nt	78
CC(C)COc1ccc(C(=O)OCC(=O)NCc2cccs2)cc1	i	i	41	i	nt	nt	37
CCOc1ccc(S(=O)(=O)NCCC(=O)NCc2cccnc2)cc1	i	i	i	i	nt	nt	nt
Brc1cc2c(cc1Br)OCCOCCOCCOCCO2	i	i	i	i	i	i	nt
Cc1ccc(NS(=O)(=O)c2cc(C(=O)O)ccc2Cl)c(C)c1	i	i	54	i	i	i	i
O=C(COC(=O)c1ccccc1)Nc1cc(S(=O)(=O)N2CCCCCC2)ccc1Cl	i	i	30	i	nt	nt	i
Cc1ccc(NC(=O)N/C=C/c2ccc(Cl)cc2)cc1	i	i	i	i	i	i	nt
SMILES	PAFAH1B3 inh	pPAFAH FP inh	PAFAH2 FP inh	PAFAH1B2 FP inh	IMP-1 inh	VIM-2 inhibitor	PAFAH2 confirm
CC(C(=O)Nc1ccc(O)cc1)c1cccc(C(=O)c2ccccc2)c1 (configuration not stated)	nt	i	nt	nt	i	i	nt
O=c1oc(-c2ccccc2)nc2sc3c(c12)CCC3	i	i	72	i	i	i	74
CCC(=O)Nc1cc(C(=O)OCC(=O)c2ccc(Cl)cc2Cl)ccc1C	i	i	i	i	i	i	nt
Cc1ccccc1NC(=O)c1cccc(NC(=O)c2ccccc2C(=O)O)c1	i	i	i	i	nt	nt	nt
CN(C(=O)c1cccc(NC(=O)Cc2ccc(NC(=O)C3CCN(C(=O)C4CC4)CC3)cc2)c1)C1CCCCC1	i	nt	i	i	nt	nt	nt
Cn1cc(C=C2C(=O)OC3(CCCCC3)OC2=O)c2ccccc21	i	i	46	i	i	i	46
COc1ccc(OC)c(Nc2nc(N(C)c3ccccc3)nc(N)c2[N+](=O)[O-])c1	i	i	i	i	i	i	nt
Cc1ccccc1C(=O)OCc1nnc(-c2ccc(Cl)cc2)o1	i	i	33	i	i	i	i
Cc1ccc2c(Cl)c(C)c(N3CCOCC3)nc2n1	i	nt	i	i	nt	nt	nt
Cc1cc([N+](=O)[O-])cc(/C=N/n2c(C)nc3ccccc3c2=O)c1O	i	i	i	i	i	i	nt
CCc1cc(=O)[nH]c(SCc2cccc3ccccc23)n1	i	i	61	i	i	i	51
CCSc1nnc(NC(=O)CSc2c(Cl)cccc2Cl)s1	i	i	50.5	i	i	i	41.6
Nc1ccc(C(=O)OCc2nc3c(ccc4ccccc43)[nH]2)cc1	i	i	80	i	i	i	82
COC(=O)c1cncn1Cc1ccccc1	i	nt	i	i	nt	nt	nt
CCN(CC)c1ccc(S(=O)(=O)N2CCOCC2)cc1NC(=O)COC(=O)/C=C/c1ccc(C)o1	i	i	38	i	nt	nt	40
O=C(CSc1ncccn1)NC(=O)Cc1ccccc1	i	i	i	i	nt	nt	nt
N/C(Cc1ccc([N+](=O)[O-])cc1)=N\OC(=O)c1ccco1	i	i	39.0	i	i	i	36.8
CNC(=O)C1CC(=O)N(c2ccc(OCC(=O)N3CCCC3)cc2)C1 (configuration not stated)	i	i	i	i	i	i	nt
Cc1ccc(/C=C/C(=O)OCC(=O)Nc2cccc(S(=O)(=O)N(C)C)c2)o1	i	i	67	i	i	i	39
O=C(COC(=O)c1ccc2c(c1)OCO2)Nc1ccccc1Cl	i	i	58	i	nt	nt	44
COc1ccccc1NCCC(=O)O	i	i	i	i	i	i	nt
CCN1C(=O)c2ccc(-c3nc4ccccc4c(=O)o3)cc2C1=O	i	i	34.9	i	i	i	62.8
CCOc1ccc(S(=O)(=O)/N=C(/Nc2ccc(OC)cc2)c2ccccc2)cc1	i	i	52	i	i	i	41
O=[N+]([O-])c1ccc(/C=N\NS(=O)(=O)c2ccc(F)cc2)o1	i	i	i	i	i	i	nt
CCNC(=S)Nc1cccc([N+](=O)[O-])c1	nt	i	nt	nt	i	i	nt
O=C(COC(=O)c1cccc(S(=O)(=O)N2CCOCC2)c1)Nc1ncc(Cl)cc1Cl	i	i	35	i	nt	nt	i
